Converted amounts (≈) assume the structure as drawn.
How the values were obtained:
Escherichia coli [1] = test: Compound was evaluated for its antibacterial activity against Escherichia coli 0157:H7; assay type: functional
Klebsiella pneumoniae [2] = test: Compound was evaluated for its antibacterial activity against Klebsiella pneumoniae 1 ESBL; assay type: functional
Shigella sonnei = test: Compound was evaluated for its antibacterial activity against Shigella sonnei ATCC 9290; assay type: functional
Escherichia coli [3] = test: Compound was evaluated for its antibacterial activity against Escherichia coli CCARM 1113 MDR; assay type: functional
Escherichia coli [4] = test: Compound was evaluated for its antibacterial activity against Escherichia coli CCARM 1115 MDR; assay type: functional
Klebsiella aerogenes = test: Antibacterial activity against Klebsiella aerogenes 1522E; assay type: functional
Procedure, shortened: (§1)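 MIC was determined by agar dilution on Mueller–Hinton medium.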

Escherichia coli [5] = test: Compound was evaluated for its antibacterial activity against Escherichia coli CCARM 1111 MDR; assay type: functional
Staphylococcus aureus [6] = test: Antibacterial activity against Staphylococcus aureus 503; assay type: functional
Escherichia coli [7] = test: Antibacterial activity against Escherichia coli 078; assay type: functional; procedure, shortened: as §1
Salmonella typhimurium [8] = test: Compound was evaluated for its antibacterial activity against Salmonella Typhimurium; assay type: functional, Salmonella enterica subsp. enterica serovar Typhimurium; settings: Salmonella enterica
Escherichia coli [9] = test: Compound was evaluated for its antibacterial activity against Escherichia coli DC 2; assay type: functional
Escherichia coli [10] = test: Compound was evaluated for its antibacterial activity against Escherichia coli CCARM 1117 MDR; assay type: functional
Klebsiella oxytoca = test: Compound was evaluated for its antibacterial activity against Klebsiella oxytoca 1082E; assay type: functional
Klebsiella pneumoniae [11] = test: Compound was evaluated for its antibacterial activity against Klebsiella pneumoniae 4 ESBL; assay type: functional
Pseudomonas aeruginosa [12] = test: Antibacterial activity against Pseudomonas aeruginosa 9027; assay type: functional; procedure, shortened: as §1
Pseudomonas aeruginosa [13] = test: Compound was evaluated for its antibacterial activity against Pseudomonas aeruginosa 3 MDR; assay type: functional
Pseudomonas aeruginosa [14] = test: Compound was evaluated for its antibacterial activity against Pseudomonas aeruginosa 1 MDR; assay type: functional
Enterobacter cloacae [15] = test: Compound was evaluated for its antibacterial activity against Enterobacter cloacae P99; assay type: functional
Escherichia coli [16] = test: Compound was evaluated for its antibacterial activity against Escherichia coli CCARM 1114 MDR; assay type: functional
Salmonella typhimurium [17] = test: Compound was evaluated for its antibacterial activity against Salmonella Typhimurium 2; assay type: functional, Salmonella enterica subsp. enterica serovar Typhimurium; settings: Salmonella enterica
Klebsiella pneumoniae [18] = test: Compound was evaluated for its antibacterial activity against Klebsiella pneumoniae 5 ESBL; assay type: functional
Escherichia coli [19] = test: Compound was evaluated for its antibacterial activity against Escherichia coli DC 0; assay type: functional
Klebsiella pneumoniae [20] = test: Compound was evaluated for its antibacterial activity against Klebsiella pneumoniae 8 ESBL; assay type: functional
Pseudomonas aeruginosa [21] = test: Compound was evaluated for its antibacterial activity against Pseudomonas aeruginosa 2 MDR; assay type: functional
[22] = Compound was evaluated for its relative half life of hydrolysis to meropenem by partially purified porcine renal dihydropeptidase-I (DHP-I); assay type: functional; settings: Sus scrofa
Escherichia coli [23] = test: Compound was evaluated for its antibacterial activity against Escherichia coli CCARM 1109 MDR; assay type: functional
Staphylococcus aureus [24] = test: Antibacterial activity against Staphylococcus aureus 285; assay type: functional
Pseudomonas aeruginosa [25] = test: Antibacterial activity against Pseudomonas aeruginosa 1592E
Klebsiella pneumoniae [26] = test: Compound was evaluated for its antibacterial activity against Klebsiella pneumoniae 10 ESBL; assay type: functional
Escherichia coli [27] = test: Antibacterial activity against Escherichia coli 1507E; assay type: functional; procedure, shortened: as §1
Pseudomonas aeruginosa [28] = test: Compound was evaluated for its antibacterial activity against Pseudomonas aeruginosa ATCC 27853; assay type: functional
Klebsiella pneumoniae [29] = test: Compound was evaluated for its antibacterial activity against Klebsiella pneumoniae 9 ESBL; assay type: functional
Klebsiella pneumoniae [30] = test: Compound was evaluated for its antibacterial activity against Klebsiella pneumoniae 3 ESBL; assay type: functional
Staphylococcus aureus [31] = test: Antibacterial activity against Staphylococcus aureus SG 511; assay type: functional
Escherichia coli [32] = test: Compound was evaluated for its antibacterial activity against Escherichia coli CCARM 1110 MDR; assay type: functional
Escherichia coli [33] = test: Compound was evaluated for its antibacterial activity against Escherichia coli CCARM 1108 MDR; assay type: functional
Salmonella typhimurium [34] = test: Compound was evaluated for its antibacterial activity against Salmonella Typhimurium 1; assay type: functional, Salmonella enterica subsp. enterica serovar Typhimurium; settings: Salmonella enterica
Pseudomonas aeruginosa [35] = test: Antibacterial activity against Pseudomonas aeruginosa 1771M; assay type: functional; procedure, shortened: as §1
Escherichia coli [36] = test: Compound was evaluated for its antibacterial activity against Escherichia coli TEM; assay type: functional
Salmonella enteritidis [37] = test: Compound was evaluated for its antibacterial activity against […] enteritidis 2; assay type: functional, Salmonella enterica subsp. enterica serovar Enteritidis; settings: Salmonella enterica
Streptococcus pyogenes = test: Antibacterial activity against Streptococcus pyogenes 308A; assay type: functional
Shigella flexneri = test: Compound was evaluated for its antibacterial activity against Shigella flexneri ATCC 9199; assay type: functional
Klebsiella pneumoniae [38] = test: Compound was evaluated for its antibacterial activity against Klebsiella pneumoniae 6 ESBL; assay type: functional
Klebsiella pneumoniae [39] = test: Compound was evaluated for its antibacterial activity against Klebsiella pneumoniae 2 ESBL; assay type: functional
Enterobacter cloacae [40] = test: Antibacterial activity against Enterobacter cloacae 1321E; assay type: functional; procedure, shortened: as §1
Escherichia coli [41] = test: Compound was evaluated for its antibacterial activity against Escherichia coli ATCC 25922; assay type: functional
Escherichia coli [42] = test: Compound was evaluated for its antibacterial activity against Escherichia coli CCARM 1112 MDR; assay type: functional
Salmonella enteritidis [43] = test: Compound was evaluated for its antibacterial activity against […] enteritidis 3; assay type: functional, Salmonella enterica subsp. enterica serovar Enteritidis; settings: Salmonella enterica
Klebsiella pneumoniae [44] = test: Compound was evaluated for its antibacterial activity against Klebsiella pneumoniae 7 ESBL; assay type: functional
Escherichia coli [45] = test: Compound was evaluated for its antibacterial activity against Escherichia coli CCARM 1116 MDR; assay type: functional
Salmonella enteritidis [46] = test: Compound was evaluated for its antibacterial activity against […] enteritidis; assay type: functional, Salmonella enterica subsp. enterica serovar Enteritidis; settings: Salmonella enterica
Salmonella typhimurium [47] = test: Antibacterial activity against Salmonella Typhimurium; assay type: functional, Salmonella enterica subsp. enterica serovar Typhimurium; settings: Salmonella enterica; procedure, shortened: as §1
Salmonella enteritidis [48] = test: Compound was evaluated for its antibacterial activity against […] enteritidis 1; assay type: functional, Salmonella enterica subsp. enterica serovar Enteritidis; settings: Salmonella enterica
Pseudomonas aeruginosa [49] = test: Antibacterial activity against Pseudomonas aeruginosa 1592E; remark: listed apart in the source

C[C@@H](O)[C@H]1C(=O)N2C(C(=O)O)=C(S[C@@H]3CN[C@H](C(=O)N4CC/C(=N/O)C4)C3)[C@H](C)[C@H]12
MIC (Escherichia coli [1]): 0.016 µg/mL (≈ 0.0365 µM) | MIC (Klebsiella pneumoniae [2]): 0.03 µg/mL (≈ 0.0684 µM) | MIC (Shigella sonnei): 0.016 µg/mL (≈ 0.0365 µM) | MIC (Escherichia coli [3]): 0.06 µg/mL (≈ 0.137 µM) | MIC (Escherichia coli [4]): 0.03 µg/mL (≈ 0.0684 µM) | MIC (Klebsiella aerogenes): 0.025 µg/mL (≈ 0.057 µM) | MIC (Escherichia coli [5]): 0.016 µg/mL (≈ 0.0365 µM) | MIC (Staphylococcus aureus [6]): 0.098 µg/mL (≈ 0.223 µM) | MIC (Escherichia coli [7]): 0.025 µg/mL (≈ 0.057 µM) | MIC (Salmonella typhimurium [8]): 0.03 µg/mL (≈ 0.0684 µM) | MIC (Escherichia coli [9]): 0.016 µg/mL (≈ 0.0365 µM) | MIC (Escherichia coli [10]): 0.03 µg/mL (≈ 0.0684 µM) | MIC (Klebsiella oxytoca): 0.13 µg/mL (≈ 0.296 µM) | MIC (Klebsiella pneumoniae [11]): 0.03 µg/mL (≈ 0.0684 µM) | MIC (Pseudomonas aeruginosa [12]): 0.391 µg/mL (≈ 0.892 µM) | MIC (Pseudomonas aeruginosa [13]): 8 µg/mL (≈ 18.2 µM) | MIC (Pseudomonas aeruginosa [14]): 1 µg/mL (≈ 2.28 µM) | MIC (Enterobacter cloacae [15]): 0.13 µg/mL (≈ 0.296 µM) | MIC (Escherichia coli [16]): 0.13 µg/mL (≈ 0.296 µM) | MIC (Salmonella typhimurium [17]): 0.03 µg/mL (≈ 0.0684 µM) | MIC (Klebsiella pneumoniae [18]): 0.016 µg/mL (≈ 0.0365 µM) | MIC (Escherichia coli [19]): 0.03 µg/mL (≈ 0.0684 µM) | MIC (Klebsiella pneumoniae [20]): 0.25 µg/mL (≈ 0.57 µM) | MIC (Pseudomonas aeruginosa [21]): 8 µg/mL (≈ 18.2 µM) | relative t1/2 (DHP-I hydrolysis vs meropenem) [22]: 1.03 | MIC (Escherichia coli [23]): 0.06 µg/mL (≈ 0.137 µM) | MIC (Staphylococcus aureus [24]): 0.195 µg/mL (≈ 0.445 µM) | MIC (Pseudomonas aeruginosa [25]): 0.391 µg/mL (≈ 0.892 µM) | MIC (Klebsiella pneumoniae [26]): 0.016 µg/mL (≈ 0.0365 µM) | MIC (Escherichia coli [27]): 0.025 µg/mL (≈ 0.057 µM) | MIC (Pseudomonas aeruginosa [28]): 1 µg/mL (≈ 2.28 µM) | MIC (Klebsiella pneumoniae [29]): 0.03 µg/mL (≈ 0.0684 µM) | MIC (Klebsiella pneumoniae [30]): 0.13 µg/mL (≈ 0.296 µM) | MIC (Staphylococcus aureus [31]): 0.195 µg/mL (≈ 0.445 µM) | MIC (Escherichia coli [32]): 0.06 µg/mL (≈ 0.137 µM) | MIC (Escherichia coli [33]): 0.03 µg/mL (≈ 0.0684 µM) | MIC (Salmonella typhimurium [34]): 0.016 µg/mL (≈ 0.0365 µM) | MIC (Pseudomonas aeruginosa [35]): 0.195 µg/mL (≈ 0.445 µM) | MIC (Escherichia coli [36]): 0.016 µg/mL (≈ 0.0365 µM) | MIC (Salmonella enteritidis [37]): ≤ 0.008 µg/mL | MIC (Streptococcus pyogenes): 0.013 µg/mL (≈ 0.0296 µM) | MIC (Shigella flexneri): 0.016 µg/mL (≈ 0.0365 µM) | MIC (Klebsiella pneumoniae [38]): 0.03 µg/mL (≈ 0.0684 µM) | MIC (Klebsiella pneumoniae [39]): 0.03 µg/mL (≈ 0.0684 µM) | MIC (Enterobacter cloacae [40]): 0.013 µg/mL (≈ 0.0296 µM) | MIC (Escherichia coli [41]): 0.016 µg/mL (≈ 0.0365 µM) | MIC (Escherichia coli [42]): 0.016 µg/mL (≈ 0.0365 µM) | MIC (Salmonella enteritidis [43]): 0.016 µg/mL (≈ 0.0365 µM) | MIC (Klebsiella pneumoniae [44]): 0.06 µg/mL (≈ 0.137 µM) | MIC (Escherichia coli [45]): 0.016 µg/mL (≈ 0.0365 µM) | MIC (Salmonella enteritidis [46]): 0.016 µg/mL (≈ 0.0365 µM) | MIC (Salmonella typhimurium [47]): 0.025 µg/mL (≈ 0.057 µM) | MIC (Salmonella enteritidis [48]): 0.016 µg/mL (≈ 0.0365 µM)

C[C@@H](O)[C@H]1C(=O)N2C(C(=O)O)=C(S[C@@H]3CN[C@H](C(=O)N4C/C(=N\O)C(CN)C4)C3)[C@H](C)[C@H]12 (stereo partly specified)
MIC (Klebsiella aerogenes): 0.098 µg/mL (≈ 0.21 µM) | MIC (Staphylococcus aureus [6]): 0.098 µg/mL (≈ 0.21 µM) | MIC (Escherichia coli [7]): 0.025 µg/mL (≈ 0.0535 µM) | MIC (Pseudomonas aeruginosa [12]): 0.195 µg/mL (≈ 0.417 µM) | relative t1/2 (DHP-I hydrolysis vs meropenem) [22]: 0.31 | MIC (Pseudomonas aeruginosa [49]): 0.098 µg/mL (≈ 0.21 µM) | MIC (Staphylococcus aureus [24]): 0.195 µg/mL (≈ 0.417 µM) | MIC (Escherichia coli [27]): 0.049 µg/mL (≈ 0.105 µM) | MIC (Staphylococcus aureus [31]): 0.098 µg/mL (≈ 0.21 µM) | MIC (Pseudomonas aeruginosa [35]): 0.098 µg/mL (≈ 0.21 µM) | MIC (Streptococcus pyogenes): 0.002 µg/mL (≈ 0.00428 µM) | MIC (Enterobacter cloacae [40]): 0.049 µg/mL (≈ 0.105 µM) | MIC (Salmonella typhimurium [47]): 0.098 µg/mL (≈ 0.21 µM)

From ChEMBL document CHEMBL1145884, “Synthesis and biological activity of novel 1beta-methylcarbapenems with oxyiminopyrrolidinylamide moiety” (2003)
